{
  "source": "ChEMBL document CHEMBL4765319",
  "about": "“Identification of a new series of flavopiridol-like structures as kinase inhibitors with high cytotoxic potency” (Eur J Med Chem, 2020)",
  "key": {"[1]": {"molecular_target": "T1, Cyclin-dependent kinase 5/CDK5 activator 1 (Homo sapiens) (UniProt Q00535+Q15078)", "T1 sequence (Q00535 whole entry)": "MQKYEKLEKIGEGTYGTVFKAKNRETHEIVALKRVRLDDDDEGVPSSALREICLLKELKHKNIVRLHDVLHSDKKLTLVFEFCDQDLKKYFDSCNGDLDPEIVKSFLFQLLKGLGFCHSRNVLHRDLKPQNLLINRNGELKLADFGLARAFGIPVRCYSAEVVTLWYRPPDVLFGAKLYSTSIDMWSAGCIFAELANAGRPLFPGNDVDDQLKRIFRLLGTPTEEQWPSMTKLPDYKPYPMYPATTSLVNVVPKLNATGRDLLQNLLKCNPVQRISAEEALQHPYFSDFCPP", "T1 sequence (Q15078 99-307 partner limits assumed)": "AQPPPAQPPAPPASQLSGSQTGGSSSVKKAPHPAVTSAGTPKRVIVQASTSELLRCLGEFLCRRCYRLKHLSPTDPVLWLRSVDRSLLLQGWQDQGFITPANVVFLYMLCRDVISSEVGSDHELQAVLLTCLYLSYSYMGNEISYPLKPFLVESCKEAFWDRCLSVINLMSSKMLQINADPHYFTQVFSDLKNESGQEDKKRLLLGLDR", "assay": "Inhibition of human CDK5/p25 assessed as residual activity at 10 uM in presence of ATP by ADP-glo luminescent assay relative to control", "assay_type": "protein-complex assay", "summary_of_the_method": "(§1)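 Human kinases assayed by ADP-Glo luminescence with 10 μM ATP, compound at 10 or 1 μM. Activity is expressed as % of maximal activity relative to a DMSO control, mean n = 2.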"}, "[2]": {"molecular_target": "T1, Cyclin-dependent kinase 5/CDK5 activator 1 (Homo sapiens)", "assay": "Inhibition of human CDK5/p25 assessed as residual activity at 1 uM in presence of ATP by ADP-glo luminescent assay relative to control", "assay_type": "protein-complex assay", "summary_of_the_method": "as §1"}, "[3]": {"molecular_target": "T2, CDK9/cyclin T1 (Homo sapiens) (UniProt O60563+P50750)", "assay": "Inhibition of human CDK9/cyclin T assessed as residual activity at 10 uM in presence of ATP by ADP-glo luminescent assay relative to control", "assay_type": "protein-complex assay", "summary_of_the_method": "as §1"}, "[4]": {"molecular_target": "T2, CDK9/cyclin T1 (Homo sapiens)", "assay": "Inhibition of human CDK9/cyclin T assessed as residual activity at 1 uM in presence of ATP by ADP-glo luminescent assay relative to control", "assay_type": "protein-complex assay", "summary_of_the_method": "as §1"}, "[5]": {"molecular_target": "T3, Glycogen synthase kinase-3 beta (Homo sapiens, UniProt P49841)", "assay": "Inhibition of human GSK3beta assessed as residual activity at 10 uM in presence of ATP by ADP-glo luminescent assay relative to control", "summary_of_the_method": "as §1"}, "[6]": {"molecular_target": "T3, Glycogen synthase kinase-3 beta", "assay": "Inhibition of human GSK3beta assessed as residual activity at 1 uM in presence of ATP by ADP-glo luminescent assay relative to control", "summary_of_the_method": "as §1"}, "Leishmania major": {"system": "Leishmania major", "assay": "Inhibition of Leishmania major CK1 assessed as residual activity at 10 uM in presence of ATP by ADP-glo luminescent assay relative to control"}, "Plasmodium falciparum": {"system": "Plasmodium falciparum", "assay": "Inhibition of Plasmodium falciparum GSK3 assessed as residual activity at 1 uM in presence of ATP by ADP-glo luminescent assay relative to control", "summary_of_the_method": "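Recombinant P. falciparum GSK3, bacterially expressed, in buffer A (10 mM MgCl2, 1 mM EGTA, 1 mM DTT, 25 mM Tris-HCl pH 7.5, 50 μg/ml heparin). Substrate 0.010 μg/μl GS-1 peptide, 10 μM ATP, ADP-Glo luminescence. Compound at 10 or 1 μM; % residual activity vs DMSO control, mean n = 2.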"}, "Sus scrofa": {"species_on_record": "Sus scrofa", "assay": "Inhibition of porcine CK1delta/epsilon assessed as residual activity at 10 uM in presence of ATP by ADP-glo luminescent assay relative to control"}, "[7]": {"molecular_target": "Cyclin-dependent kinase 5/CDK5 activator 1 (Homo sapiens, UniProt Q00535)", "sequence (Q00535 whole entry)": "as the sequence (Q00535 whole entry) above", "sequence (Q15078 whole entry, further chain)": "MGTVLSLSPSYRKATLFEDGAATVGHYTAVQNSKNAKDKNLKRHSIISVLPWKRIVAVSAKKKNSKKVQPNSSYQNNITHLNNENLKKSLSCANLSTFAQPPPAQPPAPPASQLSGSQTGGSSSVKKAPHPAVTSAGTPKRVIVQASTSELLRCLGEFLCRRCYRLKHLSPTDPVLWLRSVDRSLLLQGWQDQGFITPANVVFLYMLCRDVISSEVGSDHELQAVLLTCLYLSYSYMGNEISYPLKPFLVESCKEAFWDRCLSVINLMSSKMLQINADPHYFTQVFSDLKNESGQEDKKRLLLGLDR", "assay": "Inhibition of human CDK5/p25 in presence of ATP by ADP-glo luminescent assay", "assay_type": "protein-complex assay", "summary_of_the_method": "(§2)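 Human kinases tested over roughly 0.0003–10 μM by ADP-Glo luminescence with 10 μM ATP, in duplicate. IC50 is taken from dose-response curves.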"}, "CDK9/cyclin T1": {"molecular_target": "CDK9/cyclin T1 (Homo sapiens, UniProt P50750)", "sequence (O60563 whole entry)": "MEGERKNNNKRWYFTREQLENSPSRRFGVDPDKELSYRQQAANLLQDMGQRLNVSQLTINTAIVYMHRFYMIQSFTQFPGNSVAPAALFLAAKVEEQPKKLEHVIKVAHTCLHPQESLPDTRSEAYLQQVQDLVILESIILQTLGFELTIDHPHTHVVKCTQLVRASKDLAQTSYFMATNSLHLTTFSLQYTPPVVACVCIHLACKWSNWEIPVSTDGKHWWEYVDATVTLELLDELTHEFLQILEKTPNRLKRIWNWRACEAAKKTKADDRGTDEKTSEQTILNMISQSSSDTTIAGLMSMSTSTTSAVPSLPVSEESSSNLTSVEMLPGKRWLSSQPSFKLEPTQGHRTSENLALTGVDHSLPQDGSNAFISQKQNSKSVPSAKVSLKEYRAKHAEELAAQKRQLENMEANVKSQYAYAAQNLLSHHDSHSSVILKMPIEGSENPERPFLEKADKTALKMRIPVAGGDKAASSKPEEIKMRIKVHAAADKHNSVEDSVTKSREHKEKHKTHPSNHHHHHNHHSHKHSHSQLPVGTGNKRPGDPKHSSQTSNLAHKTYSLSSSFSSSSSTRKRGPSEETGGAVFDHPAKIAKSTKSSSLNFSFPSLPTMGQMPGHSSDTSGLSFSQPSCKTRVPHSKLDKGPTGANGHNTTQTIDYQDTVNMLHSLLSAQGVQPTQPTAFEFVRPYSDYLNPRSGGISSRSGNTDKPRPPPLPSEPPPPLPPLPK", "sequence (P50750 whole entry)": "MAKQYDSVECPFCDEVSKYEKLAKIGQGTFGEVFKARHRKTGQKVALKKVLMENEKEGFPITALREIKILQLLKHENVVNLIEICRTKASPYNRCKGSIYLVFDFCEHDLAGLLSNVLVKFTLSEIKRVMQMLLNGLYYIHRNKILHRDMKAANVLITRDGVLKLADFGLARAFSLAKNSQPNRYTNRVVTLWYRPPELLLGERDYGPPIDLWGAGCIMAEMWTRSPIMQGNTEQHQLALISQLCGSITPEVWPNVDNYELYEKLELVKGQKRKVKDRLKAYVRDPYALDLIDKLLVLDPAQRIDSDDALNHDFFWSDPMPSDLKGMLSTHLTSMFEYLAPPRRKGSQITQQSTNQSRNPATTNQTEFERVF", "assay": "Inhibition of human CDK9/cyclin T in presence of ATP by ADP-glo luminescent assay", "assay_type": "protein-complex assay", "summary_of_the_method": "as §2"}, "[8]": {"molecular_target": "T3, Glycogen synthase kinase-3 beta", "assay": "Inhibition of human GSK3beta in presence of ATP by ADP-glo luminescent assay", "summary_of_the_method": "as §2"}, "[9]": {"molecular_target": "T3, Glycogen synthase kinase-3 beta", "assay": "ATP competitive inhibition of human GSK3beta at 500 nM in presence of ATP by ADP-glo luminescent assay", "summary_of_the_method": "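HsGSK3β activity by ADP-Glo luminescence with 500 nM inhibitor, or without it, across ATP 3.125 to 100 μM. Residual activity is given as % of a DMSO control, mean (n = 3) ± SD.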"}, "K562 [10]": {"system": "K562", "assay": "Cell cycle arrest in human K562 cells assessed as accumulation at G0/G1 phase at 25 nM after 24 hrs by propidium iodide staining-based flow cytometric analysis (reference value: 21.4 %)", "assay_type": "functional"}, "K562 [11]": {"system": "K562", "assay": "Cell cycle arrest in human K562 cells assessed as accumulation at G0/G1 phase at 50 nM after 24 hrs by propidium iodide staining-based flow cytometric analysis (reference value: 21.4 %)", "assay_type": "functional"}, "K562 [12]": {"system": "K562", "assay": "Cell cycle arrest in human K562 cells assessed as accumulation at S phase at 25 nM after 24 hrs by propidium iodide staining-based flow cytometric analysis (reference value: […])", "assay_type": "functional"}, "K562 [13]": {"system": "K562", "assay": "Cell cycle arrest in human K562 cells assessed as accumulation at S phase at 50 nM after 24 hrs by propidium iodide staining-based flow cytometric analysis (reference value: […])", "assay_type": "functional"}, "K562 [14]": {"system": "K562", "assay": "Cell cycle arrest in human K562 cells assessed as accumulation at G2/M phase at 25 nM after 24 hrs by propidium iodide staining-based flow cytometric analysis (reference value: 12.9 %)", "assay_type": "functional"}, "HCT-116 [15]": {"system": "HCT-116", "assay": "Cell cycle arrest in human HCT-116 cells assessed as accumulation at G0/G1 phase at 100 nM after 24 hrs by propidium iodide staining-based flow cytometric analysis (reference value: 20.9 %)", "assay_type": "functional"}, "HCT-116 [16]": {"system": "HCT-116", "assay": "Cell cycle arrest in human HCT-116 cells assessed as accumulation at G0/G1 phase at 200 nM after 24 hrs by propidium iodide staining-based flow cytometric analysis (reference value: 20.9 %)", "assay_type": "functional"}, "HCT-116 [17]": {"system": "HCT-116", "assay": "Cell cycle arrest in human HCT-116 cells assessed as accumulation at G0/G1 phase at 500 nM after 24 hrs by propidium iodide staining-based flow cytometric analysis (reference value: 20.9 %)", "assay_type": "functional"}, "HCT-116 [18]": {"system": "HCT-116", "assay": "Cell cycle arrest in human HCT-116 cells assessed as accumulation at S phase at 100 nM after 24 hrs by propidium iodide staining-based flow cytometric analysis (reference value: 47.6 %)", "assay_type": "functional"}, "HCT-116 [19]": {"system": "HCT-116", "assay": "Cell cycle arrest in human HCT-116 cells assessed as accumulation at S phase at 200 nM after 24 hrs by propidium iodide staining-based flow cytometric analysis (reference value: 47.6 %)", "assay_type": "functional"}, "HCT-116 [20]": {"system": "HCT-116", "assay": "Cell cycle arrest in human HCT-116 cells assessed as accumulation at G2/M phase at 100 nM after 24 hrs by propidium iodide staining-based flow cytometric analysis (reference value: 31.5 %)", "assay_type": "functional"}, "HCT-116 [21]": {"system": "HCT-116", "assay": "Cell cycle arrest in human HCT-116 cells assessed as accumulation at G2/M phase at 500 nM after 24 hrs by propidium iodide staining-based flow cytometric analysis (reference value: 31.5 %)", "assay_type": "functional"}, "[22]": {"molecular_target": "Glycogen synthase kinase-3 alpha (Homo sapiens, UniProt P49840)", "sequence (P49840 whole entry)": "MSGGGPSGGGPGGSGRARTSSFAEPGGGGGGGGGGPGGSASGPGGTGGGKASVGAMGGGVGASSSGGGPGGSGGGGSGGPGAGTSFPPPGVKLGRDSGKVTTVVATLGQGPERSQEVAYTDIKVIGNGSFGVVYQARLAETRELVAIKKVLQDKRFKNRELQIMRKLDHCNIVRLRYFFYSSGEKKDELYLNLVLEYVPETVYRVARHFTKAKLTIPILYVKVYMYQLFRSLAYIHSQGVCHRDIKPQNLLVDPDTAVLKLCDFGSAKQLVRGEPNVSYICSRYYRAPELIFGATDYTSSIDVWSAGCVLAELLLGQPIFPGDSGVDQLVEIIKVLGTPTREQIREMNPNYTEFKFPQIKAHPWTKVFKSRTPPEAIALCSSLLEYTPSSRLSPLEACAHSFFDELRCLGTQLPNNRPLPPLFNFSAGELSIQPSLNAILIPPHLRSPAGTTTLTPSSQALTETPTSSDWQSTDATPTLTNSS", "assay": "Inhibition of human GSK3alpha by ADP-Glo assay"}, "SK-OV-3": {"system": "SK-OV-3", "assay": "Antiproliferative activity against human SKOV3 cells assessed as reduction in cell viability incubated for 72 hrs by CellTiter-Blue fluorescence assay", "settings": "SK-OV-3, 72 h"}, "NCI-N87": {"system": "NCI-N87", "assay": "Antiproliferative activity against human NCI-N87 cells assessed as reduction in cell viability incubated for 72 hrs by CellTiter-Blue fluorescence assay", "settings": "NCI-N87, 72 h"}, "K562 [23]": {"system": "K562", "assay": "Antiproliferative activity against human K562 cells assessed as reduction in cell viability incubated for 72 hrs by CellTiter-Blue resazurin fluorescence assay", "settings": "K562, 72 h"}, "MIA PaCa-2": {"system": "MIA PaCa-2", "assay": "Potency index, ratio of flavopiridol IC50 to test compound IC50 for human MIA PaCa-2 cells assessed as reduction in cell viability incubated for 72 hrs by CellTiter-Blue resazurin fluorescence assay"}},
  "note": "Activity calls are given as the source filed them. The calls are words filed in the database; no cut-off is given here.",
  "data": [
    {"smiles": "CN1CC=C(c2c(O)cc(O)c3c(=O)cc(-c4ccc(Sc5nc6ccccc6n5C)cc4Cl)oc23)CC1", "values": [
      {"measurement": "Activity", "setting": "[1]", "value": 24, "unit": "%"},
      {"measurement": "Activity", "setting": "[2]", "value": 68, "unit": "%"},
      {"measurement": "Activity", "setting": "[3]", "value": -2, "unit": "%"},
      {"measurement": "Activity", "setting": "[4]", "value": 1, "unit": "%"},
      {"measurement": "Activity", "setting": "[5]", "value": 2, "unit": "%"},
      {"measurement": "Activity", "setting": "[6]", "value": 12, "unit": "%"},
      {"measurement": "Activity", "setting": "Leishmania major", "value": 38, "unit": "%"},
      {"measurement": "Activity", "setting": "Plasmodium falciparum", "value": 80, "unit": "%"},
      {"measurement": "Activity", "setting": "Sus scrofa", "value": 62, "unit": "%"},
      {"measurement": "IC50", "setting": "[7]", "value": 1090, "unit": "nM"},
      {"measurement": "IC50", "setting": "CDK9/cyclin T1", "value": 64, "unit": "nM"},
      {"measurement": "IC50", "setting": "[8]", "value": 59, "unit": "nM"},
      {"measurement": "inhibition", "setting": "[9]", "value": "Active"},
      {"measurement": "Activity", "setting": "K562 [10]", "value": 20.7, "unit": "%"},
      {"measurement": "Activity", "setting": "K562 [11]", "value": 27.8, "unit": "%"},
      {"measurement": "Activity", "setting": "K562 [12]", "value": 68.6, "unit": "%"},
      {"measurement": "Activity", "setting": "K562 [13]", "value": 49.4, "unit": "%"},
      {"measurement": "Activity", "setting": "K562 [14]", "value": 10.7, "unit": "%"},
      {"measurement": "Activity", "setting": "HCT-116 [15]", "value": 20.6, "unit": "%"},
      {"measurement": "Activity", "setting": "HCT-116 [16]", "value": 26, "unit": "%"},
      {"measurement": "Activity", "setting": "HCT-116 [17]", "value": 34.8, "unit": "%"},
      {"measurement": "Activity", "setting": "HCT-116 [18]", "value": 48.7, "unit": "%"},
      {"measurement": "Activity", "setting": "HCT-116 [19]", "value": 43.1, "unit": "%"},
      {"measurement": "Activity", "setting": "HCT-116 [20]", "value": 30.7, "unit": "%"},
      {"measurement": "Activity", "setting": "HCT-116 [21]", "value": 40, "unit": "%"},
      {"measurement": "IC50", "setting": "[22]", "value": 70, "unit": "nM"},
      {"measurement": "IC50", "setting": "SK-OV-3", "value": 94, "unit": "nM"},
      {"measurement": "IC50", "setting": "NCI-N87", "value": 49, "unit": "nM"},
      {"measurement": "IC50", "setting": "K562 [23]", "value": 50.8, "unit": "nM"},
      {"measurement": "Ratio IC50", "setting": "MIA PaCa-2", "value": "<=6"}
    ]}
  ]
}
